{"source": "ChEMBL document CHEMBL4138104", "about": "“Indole carboxylic acid esters of melampomagnolide B are potent anticancer agents against both hematological and solid tumor cells” (Eur J Med Chem, 2017)", "format_in_all_cases": "functional", "key": {"Rattus norvegicus": {"species_on_record": "Rattus norvegicus", "experiment": "Inhibition of colony formation of rat 9LSF cells at 5 to 20 uM after 48 hrs by colony formation assay", "summary_of_the_method": "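9L-SF cells were seeded in 60 mm dishes to reach 50% confluence (6.65×10^4 cells/cm²) after 24 h. They were treated 48 h with drug serially diluted from DMSO stock (max 0.05% DMSO), then rinsed, trypsinized, counted and seeded in triplicate flasks for colonies. Lethally irradiated (25 Gy) feeders kept density at 2,000 cells/cm². Survival was normalized to control plating efficiency, with three experiments.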"}, "[1]": {"experiment": "Potency index, ratio of melampomagnolide-B EC50 to compound EC50 for human M9-ENL1 cells", "summary_of_the_method": "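M9-ENL1 AML cells, derived by MLL-ENL transduction of human blood cells, were plated at 10^6 cells/mL in alpha-MEM with 5% human plasma, 20% FBS, SCF, IL-3, IL-7 and FLT3 ligand. Exposure was 24 h. Non-apoptotic (Annexin V/7-AAD double-negative) fraction was normalized to vehicle, in triplicate, to give EC50. PTL and MMB were run as reference controls.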"}, "[2]": {"experiment": "Cytotoxicity against human M9-ENL1 cells assessed as reduction in cell viability by trypan blue staining-based assay", "summary_of_the_method": "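M9-ENL1 AML cells (MLL-ENL-transduced human blood cells) plated at 10^6 cells/mL in alpha-MEM with 5% human plasma, 20% FBS, SCF, IL-3, IL-7 and FLT3. Drug diluted from DMSO stock into PBS, final DMSO ≤0.5%. After 24 h exposure, dead cells assessed by trypan blue and by flow cytometry (Annexin V/PI or Annexin V/7-AAD). Viability normalized to vehicle; EC50 from dose-response curves; triplicate.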"}}, "note": "Activity calls are given as the source filed them. The rule behind the calls is not given here.", "data": [{"smiles": "C=C1C(=O)O[C@H]2[C@H]1CC/C(CO)=C\\CC[C@@]1(C)O[C@@H]21", "values": [{"measurement": "inhibition", "setting": "Rattus norvegicus", "result": "Active"}]}, {"smiles": "C=C1C(=O)O[C@@H]2[C@H]3O[C@]3(C)CC/C=C(/COC(=O)c3ccc4cc[nH]c4c3)CC[C@@H]12", "values": [{"measurement": "Ratio IC50", "setting": "[1]", "result": "2 - 20"}, {"measurement": "EC50", "setting": "[2]", "result": 2500, "unit": "nM"}]}, {"smiles": "C=C1C(=O)O[C@@H]2[C@H]3O[C@]3(C)CC/C=C(/COC(=O)Cc3c[nH]c4ccccc34)CC[C@@H]12", "values": [{"measurement": "Ratio IC50", "setting": "[1]", "result": "2 - 20"}, {"measurement": "EC50", "setting": "[2]", "result": 4000, "unit": "nM"}]}, {"smiles": "C=C1C(=O)O[C@@H]2[C@H]3O[C@]3(C)CC/C=C(/COC(=O)Cc3c(C)n(C(=O)c4ccc(Cl)cc4)c4ccc(OC)cc34)CC[C@@H]12", "values": [{"measurement": "Ratio IC50", "setting": "[1]", "result": "2 - 20"}, {"measurement": "EC50", "setting": "[2]", "result": 2700, "unit": "nM"}]}, {"smiles": "O=C(O)c1cc2ccccc2[nH]1", "values": [{"measurement": "inhibition", "setting": "Rattus norvegicus", "result": "Active"}]}, {"smiles": "C=C1C(=O)O[C@@H]2[C@H]3O[C@]3(C)CC/C=C(/COC(=O)c3sc4ccccc4c3Cl)CC[C@@H]12", "values": [{"measurement": "Ratio IC50", "setting": "[1]", "result": "2 - 20"}, {"measurement": "EC50", "setting": "[2]", "result": 2100, "unit": "nM"}]}, {"smiles": "C=C1C(=O)O[C@@H]2[C@H]3O[C@]3(C)CC/C=C(/COC(=O)c3ccc4[nH]ccc4c3)CC[C@@H]12", "values": [{"measurement": "Ratio IC50", "setting": "[1]", "result": "2 - 20"}, {"measurement": "EC50", "setting": "[2]", "result": 3000, "unit": "nM"}]}]}
